pIC50: −log10 of the molar value. In brackets after ≈: the same amount, converted by molar mass. Activity calls are given as the source filed them. The rule behind the calls is not given here.
Experiments:
[1] = test system: KM-20L2; experiment: Cytotoxicity against human KM20L2 cells after 48 hrs by sulforhodamine B assay; assay type: functional; settings: KM-20L2, 48 h
How it was run: (§1)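 Human tumor lines exposed to compound for 48 h, then fixed with trichloroacetic acid and stained with sulforhodamine B (NCI standard protocol); optical density read on a microplate reader. GI50 is the concentration giving a 50% reduction in net protein increase, calculated from optical density data.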

[2] = test system: DU-145; experiment: Cytotoxicity against human DU145 cells after 48 hrs by sulforhodamine B assay; assay type: functional; settings: DU-145, 48 h; how it was run: as §1
[3] = Inhibition of tubulin polymerization
How it was run: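 Turbidimetry at 350 nm. Compound at varying concentrations preincubated with 10 μM (1.0 mg/mL) purified tubulin, chilled on ice, then 0.4 mM GTP added and polymerization followed at 30 °C. Extent of polymerization at 20 min measured.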

[4] = Displacement of [3H]colchicine from tubulin
How it was run: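 [3H]colchicine binding with 1.0 μM tubulin, 5.0 μM [3H]colchicine and inhibitor at 1.0 μM.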

[5] = test system: HUVEC; experiment: Induction of microtubule damage in HUVEC at 1 uM after 30 mins; assay type: functional, cell-based; settings: Homo sapiens
How it was run: (§2)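 Primary HUVECs from umbilical cords grown in M199 with 20% human serum, CD31-authenticated. About 3×10^4 cells on gelatin-coated coverslips, 24 h at 37 °C, then compound from DMSO for 30 min to 4 h, in duplicate. Cells methanol-fixed, stained with anti-α-tubulin and TRITC secondary plus Hoechst, imaged by confocal microscopy and scored for microtubule damage.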

[6] = test system: HUVEC; experiment: Induction of microtubule damage in HUVEC at 1 uM after 1 hr; assay type: functional, cell-based; settings: Homo sapiens; how it was run: as §2
[7] = test system: HUVEC; experiment: Induction of microtubule depolymerization in HUVEC at 10 uM after 30 mins; assay type: functional, cell-based; settings: Homo sapiens; how it was run: as §2
[8] = test system: HUVEC; experiment: Induction of microtubule depolymerization in HUVEC at 10 uM after 1 hr; assay type: functional, cell-based; settings: Homo sapiens; how it was run: as §2
[9] = test system: HUVEC; experiment: Induction of microtubule depolymerization in HUVEC at 10 uM after 2 hrs; assay type: functional, cell-based; settings: Homo sapiens; how it was run: as §2
[10] = test system: HUVEC; experiment: Induction of microtubule depolymerization in HUVEC at 10 uM after 4 hrs; assay type: functional, cell-based; settings: Homo sapiens; how it was run: as §2
[11] = test system: HUVEC; experiment: Induction of microtubule depolymerization in HUVEC at 1 uM after 2 hrs; assay type: functional, cell-based; settings: Homo sapiens
How it was run: (§3)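 Primary HUVECs from umbilical cords, grown in M199 with 20% human serum, were seeded (~3×10^4) on gelatin-coated coverslips and grown 24 h at 37 °C. Compound in DMSO was added (final 1, 10 or 100 μM), with duplicate plates. Cells were fixed in ice-cold methanol and immunostained for α-tubulin (TRITC secondary) and with Hoechst. Microtubule disruption was scored by confocal microscopy.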

[12] = test system: HUVEC; experiment: Induction of microtubule depolymerization in HUVEC at 1 uM after 4 hrs; assay type: functional, cell-based; settings: Homo sapiens; how it was run: as §3
[13] = test system: Cryptococcus neoformans; experiment: Antimicrobial activity against Cryptococcus neoformans ATCC 90112 after 72 hrs by broth microdilution assay; assay type: functional; settings: ATCC 90112, 72 h
How it was run: (§4)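 Yeast NCCLS broth microdilution (M27-A). Inoculum 0.5 to 2.5×10^3 CFU/mL; 2-fold dilutions in 0.165 M MOPS-buffered RPMI 1640, pH 7.0; compound from DMSO, DMSO-only turbidity control; 35 °C without agitation; read at 72 h (Cryptococcus). MIC = lowest concentration giving no visible growth.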

[14] = test system: Streptococcus pneumoniae; experiment: Antimicrobial activity against Streptococcus pneumoniae ATCC 6303 after 24 hrs by broth microdilution assay; assay type: functional; settings: ATCC 6303, 24 h
How it was run: (§5)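 Streptococcus tested by NCCLS broth microdilution in cation-adjusted MHII broth with 3% lysed horse blood. Final inoculum about 5×10^5 CFU/mL; 2-fold compound dilutions from DMSO; DMSO turbidity control; 35 °C without agitation, 24 h. MIC = lowest concentration with no visible growth.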

[15] = test system: Micrococcus luteus; experiment: Antimicrobial activity against Micrococcus luteus Presque Isle 456 after 24 hrs by broth microdilution assay; assay type: functional
How it was run: (§6)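 NCCLS bacterial broth microdilution (M7-A5). Overnight colonies diluted to about 5×10^5 CFU/mL final; 2-fold compound dilutions (DMSO stock) in cation-adjusted Mueller Hinton II broth; DMSO turbidity control; 35 °C without agitation, 24 h. MIC = lowest concentration with optically clear wells.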

[16] = test system: Neisseria gonorrhoeae; experiment: Antimicrobial activity against Neisseria gonorrhoeae ATCC 49226 after 24 hrs by broth microdilution assay; assay type: functional; settings: ATCC 49226, 24 h
How it was run: (§7)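 Neisseria tested by NCCLS broth microdilution in gonococcal typing broth. Final inoculum about 5×10^5 CFU/mL; 2-fold compound dilutions from DMSO; DMSO turbidity control; 37 °C with 5% CO₂ without agitation, 24 h. MIC = lowest concentration with no visible growth.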

[17] = test system: Candida albicans; experiment: Antimicrobial activity against Candida albicans ATCC 90028 at 64 ug/mL after 48 hrs by broth microdilution assay; assay type: functional, organism-based
How it was run: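 Yeast NCCLS broth microdilution (M27-A). Inoculum 0.5 to 2.5×10^3 CFU/mL; 2-fold dilutions in 0.165 M MOPS-buffered RPMI 1640, pH 7.0; compound from DMSO, DMSO-only turbidity control; 35 °C without agitation; read at 48 h (Candida). MIC = lowest concentration giving no visible growth.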

[18] = test system: Staphylococcus aureus; experiment: Antimicrobial activity against Staphylococcus aureus ATCC 29213 at 64 ug/mL after 24 hrs by broth microdilution assay; assay type: functional, organism-based; how it was run: as §6
[19] = test system: Enterococcus faecalis; experiment: Antimicrobial activity against Enterococcus faecalis ATCC 29212 at 64 ug/mL after 24 hrs by broth microdilution assay; assay type: functional, organism-based; how it was run: as §6
[20] = test system: Escherichia coli; experiment: Antimicrobial activity against Escherichia coli ATCC 25922 at 64 ug/mL after 24 hrs by broth microdilution assay; assay type: functional, organism-based; how it was run: as §6
[21] = test system: Enterobacter cloacae; experiment: Antimicrobial activity against Enterobacter cloacae ATCC 13047 at 64 ug/mL after 24 hrs by broth microdilution assay; assay type: functional, organism-based; how it was run: as §6
[22] = test system: Stenotrophomonas maltophilia; experiment: Antimicrobial activity against Stenotrophomonas maltophilia ATCC 13637 at 64 ug/mL after 24 hrs by broth microdilution assay; assay type: functional, organism-based; how it was run: as §6
[23] = test system: NCI-H460; experiment: Cytotoxicity against human NCI-H460 cells after 48 hrs by sulforhodamine B assay; assay type: functional; settings: NCI-H460, 48 h; how it was run: as §1
[24] = test system: BXPC-3; experiment: Cytotoxicity against human BxPC3 cells after 48 hrs by sulforhodamine B assay; assay type: functional; settings: BXPC-3, 48 h; how it was run: as §1
[25] = test system: MCF7; experiment: Cytotoxicity against human MCF7 cells after 48 hrs by sulforhodamine B assay; assay type: functional; settings: MCF7, 48 h; how it was run: as §1
[26] = test system: SF-268; experiment: Cytotoxicity against human SF268 cells after 48 hrs by sulforhodamine B assay; assay type: functional; settings: SF-268, 48 h; how it was run: as §1
[27] = test system: P388; experiment: Cytotoxicity against mouse P388 cells after 48 hrs by Coulter particle counting; settings: P388, 48 h, read-out: ED50 (the source's name)
[28] = test system: Cryptococcus neoformans; experiment: Antimicrobial activity against Cryptococcus neoformans ATCC 90112 at 64 ug/mL after 72 hrs by broth microdilution assay; assay type: functional, organism-based; how it was run: as §4
[29] = test system: Streptococcus pneumoniae; experiment: Antimicrobial activity against Streptococcus pneumoniae ATCC 6303 at 64 ug/mL after 24 hrs by broth microdilution assay; assay type: functional, organism-based; how it was run: as §5
[30] = test system: Micrococcus luteus; experiment: Antimicrobial activity against Micrococcus luteus Presque Isle 456 at 64 ug/mL after 24 hrs by broth microdilution assay; assay type: functional, organism-based; how it was run: as §6
[31] = test system: Neisseria gonorrhoeae; experiment: Antimicrobial activity against Neisseria gonorrhoeae ATCC 49226 at 64 ug/mL after 24 hrs by broth microdilution assay; assay type: functional, organism-based; how it was run: as §7

| SMILES | GI50 [1] [µg/mL] | GI50 [2] [µg/mL] | Activity [17] | Activity [18] | Activity [19] | Activity [20] | Activity [21] | Activity [22] | GI50 [23] [µg/mL] | GI50 [24] [µg/mL] | GI50 [25] [µg/mL] | GI50 [26] [µg/mL] | EC50 [27] [µg/mL] | further results |
| --- | --- | --- | --- | --- | --- | --- | --- | --- | --- | --- | --- | --- | --- | --- |
| COc1ccc(/C=C\c2cc(Cl)c(OC)c(OC)c2)cc1O | 0.27 (≈ 0.842 µM) | 0.00025 (≈ 0.000779 µM) | inactive | inactive | inactive | inactive | inactive | inactive | 0.00026 (≈ 0.000811 µM) | 0.32 (≈ 0.998 µM) | 0.0026 (≈ 0.00811 µM) | < 0.0009 | 0.0024 (≈ 0.00748 µM) | pIC50 [3]: 5.80; Activity [4]: 85%; Activity [5]: Active; Activity [6]: Active; Activity [7]: Active; Activity [8]: Active; Activity [9]: Active; Activity [10]: Active; Activity [11]: Active; Activity [12]: Active; MIC [13]: 64 µg/mL (≈ 200 µM); MIC [14]: 32 µg/mL (≈ 99.8 µM); MIC [15]: 32 µg/mL (≈ 99.8 µM); MIC [16]: 16 µg/mL (≈ 49.9 µM) |
| COc1ccc(/C=C/c2cc(Br)c(OC)c(OC)c2)cc1O | 1.2 (≈ 3.29 µM) | 0.13 (≈ 0.356 µM) | inactive | inactive | inactive | inactive | inactive | inactive | 0.15 (≈ 0.411 µM) | 1.6 (≈ 4.38 µM) | 0.14 (≈ 0.383 µM) | 0.18 (≈ 0.493 µM) | 0.0174 (≈ 0.0476 µM) | Activity [28]: inactive; Activity [29]: inactive; Activity [30]: inactive; Activity [31]: inactive |

— ChEMBL document CHEMBL1151261, “Antineoplastic agents. 509: synthesis of fluorcombstatin phosphate and related 3-halostilbenes(1)” (J Nat Prod, 2005)
